Our source for the Ki values is ChEMBL document CHEMBL3351968, “Synthesis and analgesic activity of alkylated, reduced and constrained oligoheterocyclic peptidomimetic analogs of Leu-enkephalin” (Bioorg Med Chem Lett, 2014).

Square brackets hold non-standard residues; d marks the D form. Peptide text beside a SMILES is read from it. ξ: configuration not given here. NMeY = CN[C@@H](Cc1ccc(O)cc1)C(=O)O; NMeF = CN[C@@H](Cc1ccccc1)C(=O)O; ξP = O=C(O)C1CCCN1; Ava = NCCCCC(=O)O

The target of one assay is Mu-type opioid receptor (Rattus norvegicus, UniProt P33535). Kind of assay: Displacement of [3H]DAMGO from mu opioid receptor in rat brain membrane by liquid scintillation counting analysis. Format: cell membranes. In a few lines: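 Competitive radioligand binding at the mu (MOR) opioid receptor with [3H]-DAMGO as tracer; affinity expressed as Ki.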
Mu-type opioid receptor, sequence (P33535 whole entry): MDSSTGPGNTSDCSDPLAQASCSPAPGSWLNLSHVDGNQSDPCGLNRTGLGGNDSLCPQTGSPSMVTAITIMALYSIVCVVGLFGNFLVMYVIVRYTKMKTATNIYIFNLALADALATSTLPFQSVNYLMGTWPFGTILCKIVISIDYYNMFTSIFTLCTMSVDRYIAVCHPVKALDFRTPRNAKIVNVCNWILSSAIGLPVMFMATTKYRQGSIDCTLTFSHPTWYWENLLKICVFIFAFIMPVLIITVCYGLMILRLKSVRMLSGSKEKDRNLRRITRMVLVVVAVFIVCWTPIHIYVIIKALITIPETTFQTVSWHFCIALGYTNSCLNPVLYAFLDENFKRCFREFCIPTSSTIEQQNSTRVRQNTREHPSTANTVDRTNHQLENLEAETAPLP
Assay [1] addresses Kappa-type opioid receptor (Cavia porcellus, UniProt P41144). Kind of assay: Displacement of [3H]U69593 from kappa opioid receptor in guinea pig cortices membrane by liquid scintillation counting analysis. Format: cell membranes. A digest of the protocol: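 Competitive radioligand binding at the kappa (KOR) opioid receptor with [3H]-U69,593 as tracer; affinity expressed as Ki.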
For orientation: Displacement assays read how much labelled ligand stays bound in the presence of the test substance.

Kappa-type opioid receptor, sequence (P41144 whole entry): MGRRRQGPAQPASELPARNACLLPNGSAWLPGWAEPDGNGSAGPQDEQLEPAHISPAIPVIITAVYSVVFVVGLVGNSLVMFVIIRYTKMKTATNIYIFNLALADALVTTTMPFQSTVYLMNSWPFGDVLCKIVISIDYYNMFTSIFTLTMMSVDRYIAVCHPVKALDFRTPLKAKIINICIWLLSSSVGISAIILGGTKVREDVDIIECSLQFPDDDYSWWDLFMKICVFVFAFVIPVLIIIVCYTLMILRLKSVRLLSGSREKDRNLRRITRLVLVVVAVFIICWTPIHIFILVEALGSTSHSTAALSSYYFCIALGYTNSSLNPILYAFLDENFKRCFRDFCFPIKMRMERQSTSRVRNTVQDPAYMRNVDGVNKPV

Broadly, the Ki is a dissociation constant, usually derived from enzyme kinetics or from competition with a known ligand. A high value points to lower affinity. For `CC(C)C[C@H]1CNC(=S)N1C[C@H](Cc1ccccc1)N(C)CCN(C)CCN1C[C@H](Cc2ccc(O)cc2)N(C)C1=S`, the inhibition constant Ki at Mu-type opioid receptor turned out to be 7110 nM; in assay [1] it was 3420 nM.

In the case of `CN[C@H](CNCC(=O)N(C)CCN(C)[C@H](CN[C@H](CN)CC(C)C)Cc1ccccc1)Cc1ccc(O)cc1`, the inhibition constant (Ki) on Mu-type opioid receptor was 1500 nM; in assay [1], 1110 nM.

As for `CC(C)C[C@H]1CNC(=O)C(=O)N1C[C@H](Cc1ccccc1)N(C)CCN(C)CCN1C[C@H](Cc2ccc(O)cc2)N(C)C(=O)C1=O`, the Ki on Mu-type opioid receptor was determined as 15200 nM; in assay [1], 94200 nM.

As to `CC(C)C[C@H]1CNCCN1C[C@H](Cc1ccccc1)N(C)CCN(C)CCN1CCN(C)[C@@H](Cc2ccc(O)cc2)C1`, the Ki at Mu-type opioid receptor was 2650 nM; in assay [1] it was 3120 nM.

`CC(C)C[C@H]1CNC(=S)N1C[C@H](Cc1ccccc1)N(C)CCN1CCN(C[C@H](Cc2ccc(O)cc2)N(C)C)C1=S`: the Ki on Mu-type opioid receptor turned out to be 740 nM; in assay [1], 2300 nM.

For the compound `CC(C)C[C@H]1CNC(=N)N1C[C@H](Cc1ccccc1)N(C)CCN1CCN(C[C@H](Cc2ccc(O)cc2)N(C)C)C1=N`, the inhibition constant Ki on Mu-type opioid receptor came out at 1080 nM; in assay [1], 11300 nM.

Regarding `CC(C)C[C@H]1CNCCN1C[C@H](Cc1ccccc1)N(C)CCN1CCN(C[C@H](Cc2ccc(O)cc2)N(C)C)CC1`, the Ki at Mu-type opioid receptor turned out to be 1150 nM; in assay [1], 3430 nM.

For the compound `CC(C)C[C@H]1CNC(=S)N1C[C@H](Cc1ccccc1)N(C)C[C@@H]1CCCN1C[C@H](Cc1ccc(O)cc1)N(C)C`, the inhibitory constant (Ki) on Mu-type opioid receptor turned out to be 430 nM; in assay [1] it was 3320 nM.

Take `CC(C)C[C@H]1CNC(=O)C(=O)N1C[C@H](Cc1ccccc1)N(C)C[C@@H]1CCCN1C[C@H](Cc1ccc(O)cc1)N(C)C`: the Ki on Mu-type opioid receptor came out at 250 nM; in assay [1], 10600 nM.

As for `CC(C)C[C@@H](CN)NC[C@H](Cc1ccccc1)N(C)C[C@@H]1CCCN1C[C@H](Cc1ccc(O)cc1)N(C)C`, the inhibitory constant (Ki) is 60 nM at Mu-type opioid receptor and 1280 nM in assay [1].

As for `CC(C)C[C@H]1CNC(=S)N1C[C@H](Cc1ccccc1)N(C)CCCCCN1C[C@H](Cc2ccc(O)cc2)NC1=S`, the Ki came to 11000 nM at Mu-type opioid receptor and 9480 nM in assay [1].

As to `CC(C)CC(CN)NCC(Cc1ccccc1)N(C)CCCCCNCC(N)Cc1ccc(O)cc1` (stereo not drawn), the inhibition constant (Ki) was 1790 nM at Mu-type opioid receptor and 1620 nM in assay [1].

Consider `CC(C)C[C@H](NC(=O)[C@H](Cc1ccccc1)N(C)C(=O)CCCCNC(=O)[C@@H](N)Cc1ccc(O)cc1)C(N)=O` (H-Y[Ava][NMeF]L-NH2), for which the Ki was found to be 38900 nM on Mu-type opioid receptor and 22500 nM in assay [1].

For `CN[C@@H](Cc1ccc(O)cc1)C(=O)N1CCCC1C(=O)N(C)[C@@H](Cc1ccccc1)C(=O)N[C@@H](CC(C)C)C(N)=O` (stereo partly drawn) (H-[NMeY][ξP][NMeF]L-NH2), the values for the inhibition constant (Ki) (on Mu-type opioid receptor; in assay [1]) were 2140 nM and 2030 nM, respectively.
